Measured values taken from ChEMBL document CHEMBL1122532, “[(Aminomethyl)aryloxy]acetic acid esters. A new class of high-ceiling diuretics. 2. Modifications of the oxyacetic side chain” (J Med Chem, 1984).
Each block holds one molecule with its values, some of them ahead of it. Active and inactive are the calls of the source. The rule behind the calls is not given here.

What was measured:
Canis familiaris [1] = assay: Oral dose in mg/kg necessary to produce an excretion of 5 mequiv of Na+/kg in the dog urine during 6-h period after dosing; settings: in vivo
[2] = Dose required for 50% inhibition of chloride transport in frog cornea was evaluated; type: functional
Rattus norvegicus [3] = assay: Oral dose necessary to produce an excretion of 2 mequiv of Na+/kg in the rat urine in the 4-h period after peroral administration; type: ADME, organism-based; settings: in vivo
How it was run: (§1)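 Rats dosed orally. Urinary Na⁺ was measured over the 4 h after dosing. ED₂ is the oral dose (mg/kg) giving excretion of 2 mequiv Na⁺/kg in that period.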

Canis familiaris [4] = species on record: Canis familiaris; assay: Relative amount of acid ([4-(3-Aminomethyl-4-hydroxy-benzoyl)-2,3-dichloro-phenoxy]-acetic acid;) appearing in dog plasma was reported; type: functional, Canis lupus familiaris
Rattus norvegicus [5] = assay: Oral dose necessary to produce an excretion of 2 mequiv of Na+/kg in the rat urine in the 4-h period after peroral administration; Inactive; type: ADME, organism-based; settings: in vivo
How it was run: as §1

frog = assay: Dose required for 50% inhibition of chloride transport in frog cornea was evaluated; No inhibition; type: functional, tissue-based
Rattus norvegicus [6] = assay: Oral dose necessary to produce an excretion of 2 mequiv of Na+/kg in the rat urine in the 4-h period after peroral administration; inactive; type: ADME, organism-based; settings: in vivo
How it was run: as §1

ED5 (Canis familiaris [1]): 1 mg/kg
IC50 [2]: 14.6 µM
ED2 (Rattus norvegicus [3]): 2.5 mg/kg
SMILES: CCOC(=O)COc1ccc(C(=O)c2ccc(O)c(CN)c2)c(Cl)c1Cl.Cl
Relative amount (Canis familiaris [4]): 100%

ED2 (Rattus norvegicus [5]): Not Active
SMILES: COc1ccc(C(=O)c2ccc(O)c(CN)c2)c(Cl)c1Cl.Cl

ED5 (Canis familiaris [1]): 0.7 mg/kg
IC50 [2]: 16.5 µM
ED2 (Rattus norvegicus [3]): 17 mg/kg
SMILES: Cl.NCc1cc(C(=O)c2ccc(OCC(N)=O)c(Cl)c2Cl)ccc1O
Relative amount (Canis familiaris [4]): 67%

ED2 (Rattus norvegicus [3]): 19.5 mg/kg
SMILES: CCOC(=O)C(C)Oc1ccc(C(=O)c2ccc(O)c(CN)c2)c(Cl)c1Cl.Cl (stereo unspecified)

ED2 (Rattus norvegicus [5]): Not Active
SMILES: CCOC(=O)c1ccc(Oc2ccc(O)c(CN)c2)c(Cl)c1Cl.Cl

ED5 (Canis familiaris [1]): 8 mg/kg
ED2 (Rattus norvegicus [3]): 16.2 mg/kg
SMILES: Cl.NCCOc1ccc(C(=O)c2ccc(O)c(CN)c2)c(Cl)c1Cl
Inhibition (frog): inactive
Relative amount (Canis familiaris [4]): 25%

ED2 (Rattus norvegicus [3]): 0.8 mg/kg
SMILES: CCOC(=O)COc1ccc(Oc2ccc(O)c(CN)c2)c(Cl)c1Cl.Cl

ED2 (Rattus norvegicus [3]): 0.11 mg/kg
SMILES: CCOC(=O)C1Cc2cc(C(=O)c3ccc(O)c(CN)c3)c(Cl)c(Cl)c2O1 (stereo unspecified)

ED2 (Rattus norvegicus [3]): 1.22 mg/kg
SMILES: CCOC(=O)CSc1ccc(Oc2ccc(O)c(CN)c2)c(Cl)c1Cl.Cl

ED2 (Rattus norvegicus [6]): Not Active
SMILES: CCOC(=O)C(C)(C)Oc1ccc(C(=O)c2ccc(O)c(CN)c2)c(Cl)c1Cl.Cl

ED2 (Rattus norvegicus [3]): 13.5 mg/kg
SMILES: CCOC(=O)CCCOc1ccc(Oc2ccc(O)c(CN)c2)c(Cl)c1Cl.Cl

ED5 (Canis familiaris [1]): 0.71 mg/kg
IC50 [2]: 8.4 µM
ED2 (Rattus norvegicus [5]): Not Active
SMILES: Cl.NCc1cc(C(=O)c2ccc(OCC(=O)O)c(Cl)c2Cl)ccc1O

ED2 (Rattus norvegicus [3]): 21.5 mg/kg
SMILES: CCOC(=O)Cc1ccc(Oc2ccc(O)c(CN)c2)c(Cl)c1Cl.Cl

ED2 (Rattus norvegicus [5]): Not Active
SMILES: Cl.N#CCOc1ccc(C(=O)c2ccc(O)c(CN)c2)c(Cl)c1Cl

ED2 (Rattus norvegicus [3]): 10.7 mg/kg
SMILES: CCOC(=O)CCc1ccc(Oc2ccc(O)c(CN)c2)c(Cl)c1Cl.Cl

ED2 (Rattus norvegicus [3]): 28.5 mg/kg
SMILES: CC(=O)COc1ccc(C(=O)c2ccc(O)c(CN)c2)c(Cl)c1Cl.Cl

ED5 (Canis familiaris [1]): 5.5 mg/kg
ED2 (Rattus norvegicus [3]): 1 mg/kg
SMILES: Cl.NCc1cc(C(=O)c2ccc(OCCO)c(Cl)c2Cl)ccc1O
Inhibition (frog): inactive
Relative amount (Canis familiaris [4]): 13%
